# Diaph inh CS: inhibits diaphorase or chemically oxidizes, flagging diaphorase assay artifacts | diaphorase resazurin-to-resorufin fluorescence, NADH, 16 min; bacterial (C. kluyveri) enzyme, not human | inhibition, % at 20 µM | hit rate 0.69% among 190,000 | AID 1217;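 active = primary screen inhibition at 20 µM above a set limit, cut at about 50% in these data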;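 note: plate controls were DMSO with full reaction for no effect and wells lacking NADH for full effect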
#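 Assay system: diaphorase enzyme from Clostridium kluyveri. Quantity: enzyme working solution with 0.14 U/mL diaphorase. Schedule: reaction incubation of 16 min at room temperature. Technique: resorufin fluorescence, excitation 544 nm, emission 590 nm. Controls: No-NADH positive control and DMSO neutral control.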
# Diaph act CS: diaphorase activation or chemical reduction counter-screen | Diaphorase/resazurin coupled assay, resorufin fluorescence, 16 min; hits give high values; 1 = vehicle wells, 0 = NADH-free wells | hit rate 0.005% among 190,000 | activation factor at 20 µM;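 active = diaphorase activity raised at least twofold by the compound at 20 µM; inactive = activation factor below 2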
#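 System – purified diaphorase enzyme from Clostridium kluyveri · Input – enzyme 0.07 U/mL final · Also added – final NADH 0.114 mM, resazurin 0.1 mM · Measured by – fluorescence of resorufin, 544 nm excitation, 590 nm emission · Timing – 16 min enzyme reaction, ambient temperature · Measure – resorufin increase flagging diaphorase activators or reducers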
# PMI activator: increases human mannose-6-phosphate isomerase activity | activation factor at 20 µM | purified human PMI, coupled resazurin fluorescence, 20 min; hits give high values; 1 = vehicle control, 0 substrate-free wells | hit rate 0.005% among 190,000 | P34949;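 active = activation factor of 2 or more at 20 µM, relative to plate controls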
# Target sequence (P34949 whole entry, looked up): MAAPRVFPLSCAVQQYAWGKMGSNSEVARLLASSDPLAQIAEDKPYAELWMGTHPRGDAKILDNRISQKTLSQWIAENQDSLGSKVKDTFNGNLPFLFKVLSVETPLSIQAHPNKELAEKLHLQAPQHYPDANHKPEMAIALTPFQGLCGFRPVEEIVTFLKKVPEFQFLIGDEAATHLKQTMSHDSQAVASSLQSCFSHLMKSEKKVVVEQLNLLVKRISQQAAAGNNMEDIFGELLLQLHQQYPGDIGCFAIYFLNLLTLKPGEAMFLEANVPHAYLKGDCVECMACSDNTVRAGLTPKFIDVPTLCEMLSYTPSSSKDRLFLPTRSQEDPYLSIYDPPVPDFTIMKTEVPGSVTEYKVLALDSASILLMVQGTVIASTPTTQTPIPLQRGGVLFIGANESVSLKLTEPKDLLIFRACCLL
# G6PDH counter: counter-screen for G6PDH assay hits: L. mesenteroides G6PDH inhibition | Purified L. mesenteroides G6PDH, diaphorase/resazurin coupled fluorescence, 45 min | inhibition, % at 5 µM | hit rate 0.12% among 200,000; in the data active = inhibition above about 50%
# PMI act satM6P: PMI (human) activation, high substrate; P34949; coupled PMI enzyme assay, resazurin fluorescence, 20 min; hits give high values; 1 = untreated enzyme, 0 = substrate-free blank; activation factor at 20 µM; hit rate 0.34% among 190,000; AID 1216;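 active = activation factor of 2 or more at 20 µM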
#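 test system = human PMI in coupled enzyme assay | medium = HEPES-buffered pH 7.4 with magnesium and detergent | also added = 1.0 mM mannose-6-phosphate substrate with 0.22 mM NADP+ | compound = 20 µM single dose | times = 20 min incubation at room temperature | measured by = resorufin fluorescence (Ex 544/Em 590 nm) from resazurin via diaphorase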
# An asterisk follows results filed as active. Compounds with a hit are over-represented: about 1.1% of the library has one in this group of screens.
SMILES,Diaph inh CS,Diaph act CS,PMI activator,G6PDH counter,PMI act satM6P
C/C(=N\Nc1ccccc1)c1c(O)n(Cc2ccccc2)c(=O)[nH]c1=O,9,0.9,1.6,10,2.5*
CCCCOC(=O)C1=C(N)OC2=C(C(=O)CCC2)[C@]12C(=O)N(C)c1ccccc12,-7,1.1,1,11,1
COc1cc(NC(=O)CN2C3CCC2CC(O)(c2cccnc2)C3)cc(OC)c1 (centres undefined),5,0.9,0.9,7,0.9
COc1c2c(cc3c1OCO3)CC[N+](C)=C2,83*,0.2,1,10,0.9
CCCCC1C(=O)NC(=S)NC1=O,9,0.9,1.6,4,2*
C/C(=N\Nc1ccccc1)c1c(O)n(C)c(=O)n(C)c1=O,6,0.9,1.6,4,2.5*
Cc1cccc(N2C(=O)NC(=O)C3(Cc4cc(C)ccc4N(C)C3)C2=O)c1 (centres undefined),3,1,1.5,1,1.4
CCC(C)N1C(=O)NC(=O)C2(Cc3cc(C)ccc3N(C)C2)C1=O (centres undefined),16,0.8,1.7,12,1.9

# Assay outcomes: PubChem BioAssay, Sanford-Burnham Center for Chemical Genomics
